According to ChEMBL document CHEMBL1148335, “Design and synthesis of potent inhibitors of the malaria aspartyl proteases plasmepsin I and II. Use of solid-phase synthesis to explore novel statine motifs” (J Med Chem, 2004):

Legend:
Plasmepsin I = Plasmepsin I (Plasmodium falciparum, UniProt P39898); experiment: In vitro inhibition of aspartic protease plasmepsin-1 (Plm) of Plasmodium falciparum.
Method in brief: (§1)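 Fluorogenic DABCYL-Glu-Arg-Nle-Phe-Leu-Ser-Phe-Pro-EDANS substrate at 3 µM in 100 mM sodium acetate pH 4.5, 10% glycerol, 0.01% Tween 20. Inhibitors were serially diluted in DMSO and added just before substrate, at 1% final DMSO. Fluorescence increase was read over a linear 10 min. IC50 came from a competitive Langmuir fit, and Ki = IC50/(1+[S]/Km), with Km from Michaelis-Menten.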

Cathepsin D = Cathepsin D (Homo sapiens, UniProt P07339); experiment: In vitro inhibition of human liver cathepsin D.; method in brief: as §1
Sequence of Cathepsin D (P07339 65-162 limits assumed): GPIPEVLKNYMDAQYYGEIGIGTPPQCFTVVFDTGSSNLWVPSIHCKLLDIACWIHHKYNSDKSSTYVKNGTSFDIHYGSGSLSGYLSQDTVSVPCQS
Sequence of Cathepsin D (P07339 169-412 limits assumed): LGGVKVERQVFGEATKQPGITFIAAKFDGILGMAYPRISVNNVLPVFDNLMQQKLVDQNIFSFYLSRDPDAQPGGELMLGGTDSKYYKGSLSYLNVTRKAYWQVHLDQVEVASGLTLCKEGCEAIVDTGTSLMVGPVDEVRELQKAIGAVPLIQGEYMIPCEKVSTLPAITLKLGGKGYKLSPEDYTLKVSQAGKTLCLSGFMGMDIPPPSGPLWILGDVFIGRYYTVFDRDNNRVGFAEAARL

Plasmepsin II = Plasmepsin II (Plasmodium falciparum, UniProt P46925); experiment: In vitro inhibition of aspartic protease plasmepsin (Plm) II of Plasmodium falciparum; method in brief: as §1
Sequence of Plasmepsin II (P46925 whole entry): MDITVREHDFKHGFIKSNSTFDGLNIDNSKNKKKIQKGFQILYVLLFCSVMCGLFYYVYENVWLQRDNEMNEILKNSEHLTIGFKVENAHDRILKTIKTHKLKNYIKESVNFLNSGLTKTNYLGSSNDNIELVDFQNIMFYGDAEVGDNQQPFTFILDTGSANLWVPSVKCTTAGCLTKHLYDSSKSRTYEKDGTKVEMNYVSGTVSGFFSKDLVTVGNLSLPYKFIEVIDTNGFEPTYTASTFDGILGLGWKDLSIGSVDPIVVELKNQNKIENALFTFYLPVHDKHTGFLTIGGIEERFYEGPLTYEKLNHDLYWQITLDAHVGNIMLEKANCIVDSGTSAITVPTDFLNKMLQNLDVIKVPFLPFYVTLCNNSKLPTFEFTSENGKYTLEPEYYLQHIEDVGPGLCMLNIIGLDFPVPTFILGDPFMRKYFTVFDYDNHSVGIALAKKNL

Plasmodium falciparum [1] = experiment: Growth inhibition of Plasmodium falciparum infected human erythrocytes at 5 uM; type: functional
Method in brief: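 P. falciparum clone 3D7 was used as a highly synchronous early-trophozoite culture at ~1% haematocrit and 1% parasitaemia, with [3H]hypoxanthine at 10 µCi/ml. Compound was added at 1–5 µM final, with DMSO at most 1% v/v. Cultures grew 37 °C, 30 h, to schizonts, then were harvested onto filters for β-counting. Radioactivity was expressed relative to DMSO-only wells, from four independent experiments.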

Plasmodium falciparum [2] = experiment: Growth inhibition of Plasmodium falciparum infected human erythrocytes at 20 uM; type: functional

Sequence of Plasmepsin I (P39898 whole entry): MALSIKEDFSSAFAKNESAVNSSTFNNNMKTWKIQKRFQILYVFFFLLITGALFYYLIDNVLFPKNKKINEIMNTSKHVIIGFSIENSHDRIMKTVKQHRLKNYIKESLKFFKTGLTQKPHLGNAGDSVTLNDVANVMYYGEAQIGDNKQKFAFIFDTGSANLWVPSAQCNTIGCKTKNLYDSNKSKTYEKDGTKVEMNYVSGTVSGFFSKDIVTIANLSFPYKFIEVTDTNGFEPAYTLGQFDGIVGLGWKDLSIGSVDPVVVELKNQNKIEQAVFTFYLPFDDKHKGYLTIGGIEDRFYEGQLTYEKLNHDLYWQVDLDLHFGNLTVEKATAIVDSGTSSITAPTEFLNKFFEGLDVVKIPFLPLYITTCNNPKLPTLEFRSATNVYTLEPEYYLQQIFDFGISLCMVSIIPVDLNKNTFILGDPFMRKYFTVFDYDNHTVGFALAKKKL

| Compound | Ki (Plasmepsin I) [nM] | Ki (Cathepsin D) [nM] | Ki (Plasmepsin II) [nM] | inhibition at 5 µM (Plasmodium falciparum [1]) [%] | inhibition at 20 µM (Plasmodium falciparum [2]) [%] |
| --- | --- | --- | --- | --- | --- |
| O=C(C[C@H](O)[C@H](COCc1ccc(Br)cc1)NC(=O)c1c(F)cc(F)cc1F)NC1CCCCC1 | 822 | > 5900 | 230 |  |  |
| COc1cccc(CCNC(=O)C[C@H](O)[C@H](COCc2ccc(Br)cc2)NC(=O)c2c(F)cc(F)cc2F)c1 | 619 | > 5900 | 390 |  |  |
| CC(C)C[C@H](NC(=O)[C@H](C)NC(=O)C[C@H](O)[C@H](COCc1ccc(Br)cc1)NC(=O)Cc1cccs1)C(N)=O | 24 | 35 | 348 |  |  |
| CC(C)[C@H](NC(=O)c1ccccn1)C(=O)N[C@@H](COCc1ccc(Br)cc1)[C@@H](O)CC(=O)NCc1ccc(C#N)cc1 | 53 | 623 | 256 |  |  |
| COc1cccc(CCNC(=O)C[C@H](O)[C@H](COCc2ccc(Br)cc2)NC(=O)[C@@H](NC(=O)c2ccccn2)C(C)C)c1 | 6.7 | 140 | 29 | 25 |  |
| CC(C)[C@H](NC(=O)c1ccccn1)C(=O)N[C@@H](COCc1ccc(Br)cc1)[C@@H](O)CC(=O)NCCCc1ccccc1 | 5.4 | 459 | 30 |  |  |
| CC(C)C[C@H](NC(=O)[C@H](C)NC(=O)C[C@H](O)[C@H](COCc1ccccc1)NC(=O)[C@@H](NC(=O)c1ccccn1)C(C)C)C(N)=O | 5.4 | 41 | 11 | 37 |  |
| CC(C)C[C@H](NC(=O)[C@H](C)NC(=O)C[C@H](O)[C@H](COCc1ccc(Br)cc1)NC(=O)[C@H](NC(=O)c1ccccn1)C(C)C)C(N)=O | 6.4 | 41 | 15 | 50 |  |
| CC(C)C[C@H](NC(=O)[C@H](C)NC(=O)C[C@H](O)[C@H](COCc1ccc(Br)cc1)NC(=O)C(c1ccccc1)c1ccccc1)C(N)=O | 57 | 52 | 139 | 10 |  |
| CCCCNC(=O)C[C@H](O)[C@H](COCc1ccc(Br)cc1)NC(=O)[C@@H](NC(=O)c1ccccn1)C(C)C | 8.1 | 473 | 68 |  |  |
| CC(C)C[C@H](NC(=O)[C@H](C)NC(=O)C[C@H](O)[C@H](COCc1ccc(Br)cc1)NC(=O)[C@@H]1Cc2ccccc2N1)C(N)=O | 59 | 322 | 144 | 16 |  |
| CC(C)C[C@H](NC(=O)[C@H](C)NC(=O)C[C@H](O)[C@H](COCc1ccc(Br)cc1)NC(=O)CC(c1ccccc1)c1ccccc1)C(N)=O | 40 | 100 | 284 |  |  |
| CC(C)[C@H](NC(=O)c1ccccn1)C(=O)N[C@@H](COCc1ccc(Br)cc1)[C@@H](O)CC(=O)NCc1ccccc1 | 3.9 | 586 | 41 |  |  |
| CC(C)C[C@H](NC(=O)[C@H](C)NC(=O)C[C@H](O)[C@H](COCc1ccc(Br)cc1)NC(=O)c1c(F)cc(F)cc1F)C(N)=O | 3.4 | > 4000 | 10 |  |  |
| CC(C)C[C@H](NC(=O)[C@H](C)NC(=O)C[C@H](O)[C@H](COCc1ccc(Br)cc1)NC(=O)c1ccc2c(c1)OCO2)C(N)=O | 29 | > 5900 | 131 |  |  |
| CC(C)C[C@H](NC(=O)[C@H](C)NC(=O)C[C@H](O)[C@H](CCc1ccccc1)NC(=O)[C@@H](NC(=O)c1ccccn1)C(C)C)C(N)=O | 27 | 980 | 46 | 41 |  |
| CC(C)C[C@H](NC(=O)[C@H](C)NC(=O)C[C@H](O)[C@H](COCc1ccc(Br)cc1)NC(=O)c1ccc(Cl)c(Cl)c1)C(N)=O | 32 | 1810 | 91 |  |  |
| CC(C)C[C@H](NC(=O)[C@H](C)NC(=O)C[C@H](O)[C@H](COCc1ccc(Br)cc1)NC(=O)[C@@H](NC(=O)c1ccccn1)C(C)C)C(N)=O | 0.5 | 4.9 | 2.2 |  |  |
| CC(C)[C@H](NC(=O)c1ccccn1)C(=O)N[C@@H](COCc1ccc(Br)cc1)[C@@H](O)CC(=O)NCCNc1ccccc1 | 8.9 | 265 | 74 | 25 |  |
| CC(C)C[C@H](NC(=O)[C@H](C)NC(=O)C[C@H](O)[C@H](Cc1ccccc1)NC(=O)[C@@H](NC(=O)c1ccccn1)C(C)C)C(N)=O |  |  |  |  | 54 |
| CC(C)[C@H](NC(=O)c1ccccn1)C(=O)N[C@@H](COCc1ccc(Br)cc1)[C@@H](O)CC(=O)NC1CCCCC1 | 4.1 | 217 | 25 | 21 |  |
| COCCCNC(=O)C[C@H](O)[C@H](COCc1ccc(Br)cc1)NC(=O)[C@@H](NC(=O)c1ccccn1)C(C)C | 49 | > 4000 | 248 |  |  |
